Measured values gathered from unrelated publications.
Compare with care: the assays were run in different laboratories.

COCC(=O)N1CCC[C@H](C(=O)NCc2nc(-c3ccc(C#N)cc3)cs2)C1 — efflux ratio (Caco-2): 2.2
Cc1cc(-c2nccc3c2ccn3CC(=O)Nc2ccc(-c3cnccn3)cn2)ccn1 — Cmax (human, plasma; oral, 40 mg, single dose): 0.345 µM
CN(C)C(=O)c1cc2cnc(Nc3ccc(-c4ccc5c(=O)cc(N6CCOCC6)oc5c4)cc3)nc2n1C1CCCC1.Cl — Tmax (BALB/c mouse, plasma; oral, 20 mg/kg): 54 min
CC(C)n1c(C2CCNCC2)nc2c([N+](=O)[O-])c(Br)c(Br)cc21 — Cmax (human, plasma; oral, 75 mg, patients): 60.5 ng/mL
COc1ccc(-c2c(Nc3ccccn3)[nH]c3c(C4=CCCCC4)c(-c4ccccc4)nn3c2=O)cc1 — Cmax (human, plasma; oral, 400 mg once daily, multiple doses, patients): 3200 ng/mL
CCOCC(=O)N1CCC[C@H](C(=O)NCc2nc(-c3ccc(C)nc3)cs2)C1 — efflux ratio (Caco-2): 3.8
COc1ccc2c(c1)CN(C(=O)CCN1CCC(Cc3ccccc3)CC1)CC[S@@+]2[O-] — Cmax (male human, plasma; intravenous, 0.15 mg/kg, healthy volunteers): 349 ng/mL
O=C(COc1ccc(Cl)cc1)NC12CC(c3nnc([C@H]4C[C@@H](OC(F)(F)F)C4)o3)(C1)C2 — Cmax (human, plasma; oral, 200 mg, multiple doses, once daily, steady state, healthy volunteers): 16.2 µM
